Test [1] can be described thus: Inhibition of HDAC in human A2780 cells using Boc-Lys(epsilon-Ac)-AMC as substrate preincubated for 18 hrs followed by substrate addition measured after 3 hrs by fluorescence assay. It is filed as cell-based.
For the next test, the system named is A2780. In words: Antiproliferative activity against human A2780 cells measured after 72 hrs by MTT assay. The conditions noted are these: A2780, 72 h. It is filed as functional, cell-based. Background: Tetrazolium dyes change colour on reduction, which living cells bring about.
Test [2] has as its system CAL-27. In words: Antiproliferative activity against human CAL27 cells measured after 72 hrs by MTT assay. It is filed as functional, cell-based. The conditions noted are these: CAL-27, 72 h.
Another test concerns A2780cisR. The test is described as follows: Antiproliferative activity against human A2780cisR cells measured after 72 hrs by MTT assay. It is filed as functional, cell-based.
Test [3] is described as follows: Antiproliferative activity against human Cal27CisR cells measured after 72 hrs by MTT assay. Type of test: functional, cell-based.
A short description of test [4]: Inhibition of HDAC in human CAL27 cells using Boc-Lys(epsilon-Ac)-AMC as substrate preincubated for 18 hrs followed by substrate addition measured after 3 hrs by fluorescence assay. Type of test: cell-based. The conditions noted are these: CAL-27.
A short description of test [5]: Inhibition of HDAC in human Cal27CisR cells using Boc-Lys(epsilon-Ac)-AMC as substrate preincubated for 18 hrs followed by substrate addition measured after 3 hrs by fluorescence assay. It is filed as cell-based.
Test [6] in a line: Inhibition of HDAC in human A2780CisR cells using Boc-Lys(epsilon-Ac)-AMC as substrate preincubated for 18 hrs followed by substrate addition measured after 3 hrs by fluorescence assay. Type of test: cell-based.
The species entered for the next test is Homo sapiens. In words: Selectivity ratio of IC50 for HDAC in human A2780 cells to IC50 for HDAC in human A2780CisR cells. Type of test: cell-based.
The next test addresses Histone deacetylase 1 (Homo sapiens, UniProt Q13547). In words: Inhibition of recombinant full length human C-terminal FLAG/His-tagged HDAC1 expressed in baculovirus infected sf9 cells using Z-(Ac)Lys-AMC as substrate measured after 90 mins by fluorescence assay.
Test [7] concerns the target T1, Protein deacetylase HDAC6 (Homo sapiens, UniProt Q9UBN7).
T1 sequence (Q9UBN7 whole entry): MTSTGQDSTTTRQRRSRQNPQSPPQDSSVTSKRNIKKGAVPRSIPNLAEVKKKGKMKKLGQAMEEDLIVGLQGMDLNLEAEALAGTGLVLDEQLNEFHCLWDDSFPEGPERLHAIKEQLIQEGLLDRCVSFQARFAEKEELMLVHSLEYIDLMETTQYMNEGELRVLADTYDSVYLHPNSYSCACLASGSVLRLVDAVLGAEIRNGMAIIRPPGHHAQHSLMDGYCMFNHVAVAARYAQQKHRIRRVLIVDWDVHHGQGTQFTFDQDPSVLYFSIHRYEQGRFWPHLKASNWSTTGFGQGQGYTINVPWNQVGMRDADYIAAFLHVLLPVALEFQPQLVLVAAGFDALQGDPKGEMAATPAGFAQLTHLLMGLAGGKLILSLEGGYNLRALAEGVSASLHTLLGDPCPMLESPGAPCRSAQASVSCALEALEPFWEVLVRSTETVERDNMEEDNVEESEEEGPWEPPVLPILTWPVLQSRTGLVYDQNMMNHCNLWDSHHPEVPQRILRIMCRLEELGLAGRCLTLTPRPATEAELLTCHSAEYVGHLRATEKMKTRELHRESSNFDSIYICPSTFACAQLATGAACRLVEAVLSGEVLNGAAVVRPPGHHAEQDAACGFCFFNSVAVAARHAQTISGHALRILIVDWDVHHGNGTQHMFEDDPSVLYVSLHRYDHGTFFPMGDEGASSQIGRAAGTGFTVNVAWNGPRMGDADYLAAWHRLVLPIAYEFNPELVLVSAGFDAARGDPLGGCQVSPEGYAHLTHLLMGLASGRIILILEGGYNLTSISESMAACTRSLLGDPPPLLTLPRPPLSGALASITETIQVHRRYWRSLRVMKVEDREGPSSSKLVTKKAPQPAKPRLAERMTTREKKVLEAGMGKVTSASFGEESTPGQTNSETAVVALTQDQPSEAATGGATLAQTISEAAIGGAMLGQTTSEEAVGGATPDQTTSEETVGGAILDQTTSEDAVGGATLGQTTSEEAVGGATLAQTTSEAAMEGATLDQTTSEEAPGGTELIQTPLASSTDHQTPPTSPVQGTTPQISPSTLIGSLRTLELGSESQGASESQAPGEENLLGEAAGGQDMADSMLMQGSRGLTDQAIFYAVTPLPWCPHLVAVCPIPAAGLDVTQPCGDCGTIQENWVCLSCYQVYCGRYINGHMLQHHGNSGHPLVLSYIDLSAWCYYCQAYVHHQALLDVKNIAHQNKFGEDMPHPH
In words: Inhibition of full length human recombinant N-terminal GST-tagged HDAC6 expressed in baculovirus infected sf9 cells Z-(Ac)Lys-AMC as substrate measured after 90 mins by fluorescence assay.

The target in a further test is T2, Histone deacetylase 8 (Homo sapiens, UniProt Q9BY41).
T2 sequence (Q9BY41 whole entry): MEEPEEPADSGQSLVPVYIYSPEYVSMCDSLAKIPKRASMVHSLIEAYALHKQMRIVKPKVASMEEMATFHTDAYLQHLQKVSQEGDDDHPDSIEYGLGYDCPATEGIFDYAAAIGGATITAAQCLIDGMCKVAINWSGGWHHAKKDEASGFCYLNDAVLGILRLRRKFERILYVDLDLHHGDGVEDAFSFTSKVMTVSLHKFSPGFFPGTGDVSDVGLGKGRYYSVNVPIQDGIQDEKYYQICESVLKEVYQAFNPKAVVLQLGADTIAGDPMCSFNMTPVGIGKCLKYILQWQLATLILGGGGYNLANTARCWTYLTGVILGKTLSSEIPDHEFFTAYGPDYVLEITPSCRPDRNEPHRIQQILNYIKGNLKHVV
In words: Inhibition of human HDAC8 using Z-L-Lys(epsilon-trifluoroacetyl)-AMC as substrate measured after 90 mins by fluorescence assay.

In a further test the target is Histone deacetylase 4 (Homo sapiens, UniProt P56524). The test is described as follows: Inhibition of recombinant human N-terminal GST-tagged/C-terminal His-tagged HDAC4 expressed in insect cells using Boc-K(Ac)-AMC as substrate by fluorescence assay.
Test [8] concerns CAL-27. In words: Potentiation of cisplatin-induced cytotoxicity against human CAL27 cells assessed as decrease in cell viability at 10 uM preincubated for 48 hrs followed by cisplatin treatment measured after 72 hrs by MTT assay relative to cisplatin alone. Type of test: functional. In a few lines: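 Cells were preincubated 48 h with HDAC inhibitor, then cisplatin was added over a concentration range for 72 h, with MTT read-out. Shift factor is cisplatin-alone IC50 divided by combination IC50. Data are mean ± SEM of pooled data from at least three independent experiments, each in triplicate. Significance was by t test (p < 0.05).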

Histone deacetylase 1, sequence (Q13547 whole entry): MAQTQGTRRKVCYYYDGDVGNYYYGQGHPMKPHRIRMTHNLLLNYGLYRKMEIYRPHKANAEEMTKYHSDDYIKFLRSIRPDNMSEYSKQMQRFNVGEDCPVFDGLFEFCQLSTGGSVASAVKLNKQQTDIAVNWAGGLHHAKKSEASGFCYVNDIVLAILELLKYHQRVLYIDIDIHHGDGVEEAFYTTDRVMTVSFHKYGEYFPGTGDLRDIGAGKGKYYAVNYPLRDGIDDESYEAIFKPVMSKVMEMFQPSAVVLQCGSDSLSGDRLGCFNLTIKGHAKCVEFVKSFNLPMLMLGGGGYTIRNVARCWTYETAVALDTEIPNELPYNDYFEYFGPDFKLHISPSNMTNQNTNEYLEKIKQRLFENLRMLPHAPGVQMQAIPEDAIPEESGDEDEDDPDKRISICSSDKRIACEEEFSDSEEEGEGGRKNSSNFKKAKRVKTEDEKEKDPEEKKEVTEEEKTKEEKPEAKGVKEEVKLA
Histone deacetylase 4, sequence (P56524 whole entry): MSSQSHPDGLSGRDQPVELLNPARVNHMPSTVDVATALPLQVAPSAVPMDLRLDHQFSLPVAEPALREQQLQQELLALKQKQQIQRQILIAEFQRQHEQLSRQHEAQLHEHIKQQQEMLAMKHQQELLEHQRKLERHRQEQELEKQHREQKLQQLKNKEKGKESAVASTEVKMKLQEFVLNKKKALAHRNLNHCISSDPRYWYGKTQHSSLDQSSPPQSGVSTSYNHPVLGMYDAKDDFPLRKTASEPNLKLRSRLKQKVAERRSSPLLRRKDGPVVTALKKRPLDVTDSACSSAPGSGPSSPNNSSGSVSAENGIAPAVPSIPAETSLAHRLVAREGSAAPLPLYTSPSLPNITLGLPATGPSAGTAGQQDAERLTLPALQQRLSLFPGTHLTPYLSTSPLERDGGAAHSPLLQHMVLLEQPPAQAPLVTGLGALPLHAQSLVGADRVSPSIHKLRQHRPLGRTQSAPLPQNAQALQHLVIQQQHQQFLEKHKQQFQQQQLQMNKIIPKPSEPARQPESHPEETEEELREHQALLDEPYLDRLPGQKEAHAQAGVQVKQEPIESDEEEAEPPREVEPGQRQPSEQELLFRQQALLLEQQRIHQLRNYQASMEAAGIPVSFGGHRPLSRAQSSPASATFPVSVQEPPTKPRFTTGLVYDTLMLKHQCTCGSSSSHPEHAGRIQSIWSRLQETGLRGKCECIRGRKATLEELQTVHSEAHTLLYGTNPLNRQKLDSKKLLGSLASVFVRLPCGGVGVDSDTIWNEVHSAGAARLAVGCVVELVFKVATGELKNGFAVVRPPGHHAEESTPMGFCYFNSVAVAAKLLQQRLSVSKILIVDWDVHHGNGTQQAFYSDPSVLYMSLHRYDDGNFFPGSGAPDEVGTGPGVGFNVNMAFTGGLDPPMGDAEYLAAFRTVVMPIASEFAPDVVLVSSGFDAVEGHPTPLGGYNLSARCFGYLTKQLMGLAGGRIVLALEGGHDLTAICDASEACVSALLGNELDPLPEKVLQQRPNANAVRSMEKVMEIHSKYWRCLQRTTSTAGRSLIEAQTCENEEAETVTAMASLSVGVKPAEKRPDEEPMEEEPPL

As to `O=C(CCCCCCC(=O)Nc1ccccc1)NO` [VORINOSTAT], the IC50 (in general, the concentration needed to halve the response being measured) in test [1] is 1.68 µM.
`COc1cc(NC(=O)NOCCCCCC(=O)NO)c2nc(OC(C)C)cc(C)c2c1Oc1cccc(C(F)(F)F)c1`: the concentration for half-maximal inhibition (IC50) in the test on A2780 was determined as 1.7 µM; in the test on CAL-27 [2] it was 3.9 µM; in the test with A2780cisR, 3.6 µM; in test [3] it was 2.9 µM; in [1], 149 µM; in test [4] it was 107 µM. This compound displayed an IC50 in test [5] of 56 µM.
Turning to `O=C(CCCCCONC(=O)Nc1cccc2cccnc12)NO`, the IC50 with A2780 came to 3 µM; in the test on CAL-27 [2] it was 1.1 µM; in the test with A2780cisR it was 1 µM; in test [3] it was 2.2 µM; in test [1], 2.1 µM; in [4] it was 0.9 µM. The IC50 in test [6] and in test [5] was 0.9 µM in each case. Further, the Ratio IC50 in the test filed under Homo sapiens is 2 to 3.4.
`O=C(CCCCCONC(=O)Nc1cccc2ccccc12)NO`: the IC50 in the test on CAL-27 [2] worked out at 1.6 µM; in the test on A2780cisR, 7.9 µM; in [3], 3.9 µM; in test [1] it was 1.1 µM; in [4] it was 1.1 µM; in test [6] it was 0.9 µM. In addition, in test [5], half-maximal inhibition (IC50) required 1 µM.
As for `Cc1ccc2cccc(NC(=O)NOCCCCCC(=O)NO)c2n1`, the IC50 came out at 4.3 µM with A2780; 2.2 µM in the test on CAL-27 [2]; 1.3 µM in the test on A2780cisR; 4.7 µM in test [3]; 3.3 µM in [1]; 3.4 µM in [4]. For the same compound, the IC50 turned out to be 1.7 µM in test [6] and 2.8 µM in [5]. For the same compound, in the test listed under Homo sapiens, the Ratio IC50 is 2 to 3.4.
On to `O=C(CCCCCONC(=O)Nc1ccc2ccccc2c1)NO`, for which the IC50 in the test with A2780 turned out to be 1.4 µM; with CAL-27 [2], 1.7 µM; in the test on A2780cisR, 1.6 µM; in test [3], 2.3 µM; in test [1] it was 5.1 µM; in test [4] it was 1 µM. The IC50 stood at 1.6 µM in test [6] and 1 µM in [5]. The Ratio IC50 in the test filed under Homo sapiens is 2 to 3.4.
Regarding `O=C(CCCCCONC(=O)Nc1cnc2ccccc2c1)NO`, the IC50 in the test with CAL-27 [2] was determined as 3 µM; in the test on A2780cisR it was 11.6 µM; in [3], 5.4 µM; in [1], 1.1 µM; in test [4] it was 1.3 µM; in test [6] it was 0.9 µM. The IC50 was 1.3 µM in test [5]; 0.189 µM at Histone deacetylase 1; 0.0517 µM in test [7]; 11.2 µM against Histone deacetylase 8; above 10 µM at Histone deacetylase 4.
Turning to `O=C(CCCCCONC(=O)Nc1ccc2ncccc2c1)NO`, the IC50 stood at 27.3 µM with A2780; 5.8 µM in the test on CAL-27 [2]; 10.5 µM in the test on A2780cisR; 7.6 µM in [3]; 2.4 µM in test [1]; 1.4 µM in [4]. Further, the half-inhibitory concentration (IC50) in test [6] was determined as 2 µM; in test [5], 1.1 µM.
Turning to `CN1CCc2c(c3ccccc3n2Cc2ccc(C(=O)NO)cc2)C1` [TUBASTATIN A], the IC50 in the test on CAL-27 [2] amounted to 4.6 µM; in [3], 10.8 µM; in test [4], 16.1 µM; in test [5], 12.1 µM. Further, the “fold change (FC)” value with CAL-27 [8] is 1.1.
Regarding `CN(O)C(=O)CCCCCONC(=O)Nc1cccc2ccccc12`, the IC50 with A2780 is 46.8 µM; in the test on CAL-27 [2] it was 43.7 µM; in the test with A2780cisR it was 44.2 µM; in [3], 65.8 µM; in [4] it was 190 µM; in test [5], 204 µM.

The record behind these values is ChEMBL document CHEMBL4014350, “Alkoxyurea-Based Histone Deacetylase Inhibitors Increase Cisplatin Potency in Chemoresistant Cancer Cell Lines” (J Med Chem, 2017).
